Measured values taken from ChEMBL document CHEMBL1124904, “7-Oxabicyclo[2.2.1]heptyl carboxylic acids as thromboxane A2 antagonists: aza omega-chain analogues” (J Med Chem, 1990).
pIC50, pKd: −log10 of the molar value. One block for each compound: values may come before it.

Tests used:
[1] = species: Homo sapiens; assay: Ability to inhibit platelet aggregation of human platelet-rich plasma (PRP) induced by 800 uM of AA-IPA (arachidonic acid); assay type: functional; conditions: read-out: I50
Outline: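 Human platelet-rich plasma; aggregation triggered by arachidonic acid at 800 μM. Test acids were also checked against ADP (20 μM)-induced aggregation. I50 taken as the concentration inhibiting aggregation.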

[2] = species: Cavia porcellus; assay: Evaluated for its potency in Guinea pig trachea (GPT) spirals in the presence of increasing concentrations; assay type: functional; conditions: Cavia porcellus, Trachea
Outline: (§1)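 Guinea pig tracheal spirals contracted by U-46,619 in cumulative dose-response curves, repeated with increasing antagonist concentrations; Kb from analysis of the rightward shift.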

[3] = species: Rattus norvegicus; assay: Evaluated for its potency Rat aorta (RA) strips in the presence of increasing concentrations; assay type: functional; conditions: Rattus norvegicus, Aorta
Outline: (§2)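 Rat aortic strips contracted by U-46,619 in cumulative dose-response curves, repeated with increasing antagonist concentrations; Kb from analysis of the rightward shift.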

[4] = tested on: Cavia porcellus; assay: Evaluated for the percent inhibition of arachidonate-induced hypertension resulting in decreases in blood pressure at 3 min after dosing (0.1 mg/kg iv) in anesthetized guinea pig.; assay type: functional
Outline: (§3)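 Anesthetized guinea pig dosed iv with antagonist at 0.1 mg/kg (some at 1.0 mg/kg). Arachidonic acid 0.5 mg/kg iv given as challenge 3 or 60 min later. Airway resistance, dynamic compliance and blood pressure recorded; percent inhibition of each response.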

[5] = molecular target: T1, Thromboxane A2 receptor (Homo sapiens, UniProt P21731); assay: Binding affinity was determined from the inhibition of [3H]-SQ 29,548 binding to Thromboxane A2 receptor in human platelet membranes.; assay type: cell membranes
T1 sequence (P21731 whole entry): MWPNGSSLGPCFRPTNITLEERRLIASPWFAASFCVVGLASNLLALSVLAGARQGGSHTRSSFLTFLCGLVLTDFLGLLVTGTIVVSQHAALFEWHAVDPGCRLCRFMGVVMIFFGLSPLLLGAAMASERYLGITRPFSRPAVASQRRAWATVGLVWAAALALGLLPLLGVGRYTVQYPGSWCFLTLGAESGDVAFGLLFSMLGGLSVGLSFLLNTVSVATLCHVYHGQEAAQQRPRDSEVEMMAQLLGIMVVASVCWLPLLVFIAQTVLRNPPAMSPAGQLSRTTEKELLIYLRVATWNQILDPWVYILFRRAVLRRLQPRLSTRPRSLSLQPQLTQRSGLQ
Outline: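 Radioligand binding to human platelet membranes with [5,6-3H2]-SQ 29,548 as tracer; Kd derived from inhibition of specific binding.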

[6] = species: Cavia porcellus; assay: Evaluated for its potency in guinea pig trachea (GPT) spirals in the presence of increasing concentrations; assay type: functional; outline: as §1
[7] = tested on: Cavia porcellus; assay: Evaluated for the percent inhibition of arachidonate-induced dynamic compliance at 3 min after dosing (0.1 mg/kg iv) in anesthetized guinea pig.; assay type: functional; outline: as §3
[8] = tested on: Cavia porcellus; assay: Evaluated for the percent inhibition of arachidonate-induced hypertension resulting in decreases in blood pressure at 60 min after dosing (0.1 mg/kg iv) in anesthetized guinea pig.; assay type: functional; outline: as §3
[9] = tested on: Cavia porcellus; assay: Evaluated for the percent inhibition of arachidonate-induced air-way resistance at 3 min after dosing (0.1 mg/kg iv) in anesthetized guinea pig.; assay type: functional; outline: as §3
[10] = species: Homo sapiens; assay: Evaluated for ability to inhibit platelet aggregation of human platelet-rich plasma (PRP) induced by 11.9-epoxymethano-PGH2; assay type: functional; conditions: read-out: I50
Outline: (§4)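 Human PRP aggregation induced by U-46,619 (11,9-epoxymethano-PGH2, stable PGH2/TxA2 mimic) at 5 or 10 μM; I50 reported. Values are single determinations unless otherwise noted.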

[11] = tested on: Cavia porcellus; assay: Evaluated for the percent inhibition of arachidonate-induced air-way resistance at 60 min after dosing (0.1 mg/kg iv) in anesthetized guinea pig.; assay type: functional; outline: as §3
[12] = species: Rattus norvegicus; assay: Evaluated for its potency in rat aorta (RA) strips in the presence of increasing concentrations; assay type: functional; outline: as §2
[13] = tested on: Cavia porcellus; assay: Evaluated for the percent inhibition of arachidonate-induced dynamic compliance at 60 min after dosing (0.1 mg/kg iv) in anesthetized guinea pig.; assay type: functional; outline: as §3
[14] = species: Homo sapiens; assay: Evaluated for ability to inhibit platelet aggregation of human platelet-rich plasma (PRP) induced by 11.9-epoxymethano-PGH2.; assay type: functional; conditions: Homo sapiens, Plasma; read-out: I50; outline: as §4

SMILES: O=C(O)CCC/C=C/CC1C2CCC(O2)C1CNC(=O)CNC(=O)CCCC1CCCCC1 (stereo unspecified)
Inhibition [4]: 289%
pKd [5]: 8.96
Kb [6]: 0.07 nM
Inhibition [7]: 97%
Inhibition [8]: 289%
pIC50 ([1]; Homo sapiens, Plasma): 7.35
Inhibition [9]: 99%
pIC50 [10]: 6.92
Inhibition [11]: 84%
Kb [12]: 0.9 nM
Inhibition [13]: 59%

SMILES: COc1ccc(NCC(=O)NCC2C3CCC(O3)C2C/C=C/CCCC(=O)O)cc1 (stereo unspecified)
pIC50 ([1]; Homo sapiens, Plasma): 4.87

SMILES: O=C(O)CCC/C=C/CC1C2CCC(O2)C1CCNC(=O)Nc1ccccc1 (stereo unspecified)
pIC50 ([1]; Homo sapiens, Plasma): 3.74

SMILES: O=C(O)CCC/C=C/CC1C2CCC(O2)C1CNC(=O)C(=O)Nc1ccccc1 (stereo unspecified)
pIC50 ([1]; Homo sapiens, Plasma): 5.26

SMILES: CCCCNC(=O)NCC(=O)NCC1C2CCC(O2)C1C/C=C/CCCC(=O)O (stereo unspecified)
pIC50 ([1]; Homo sapiens, Plasma): 6.00

SMILES: O=C(O)CCC/C=C/CC1C2CCC(O2)C1CNCC(=O)Nc1ccccc1 (stereo unspecified)
pIC50 ([1]; Homo sapiens, Plasma): 5.28

SMILES: O=C(O)CCC/C=C/CC1C2CCC(O2)C1NC(=O)CCCc1ccccc1 (stereo unspecified)
pIC50 ([1]; Homo sapiens, Plasma): 4.96

SMILES: CCCCCNC(=O)CCC(=O)NC1C2CCC(O2)C1C/C=C/CCCC(=O)O (stereo unspecified)
pIC50 ([1]; Homo sapiens, Plasma): 3.80

SMILES: O=C(O)CCC/C=C/CC1C2CCC(O2)C1CNC(=O)CNC(=O)CCCCC1CCCCC1 (stereo unspecified)
pKd [5]: 8.59
Kb [6]: 0.07 nM
pIC50 ([1]; Homo sapiens, Plasma): 6.80
pIC50 [10]: 5.71
Kb [12]: 2.5 nM

SMILES: O=C(O)CCC/C=C/CC1C2CCC(O2)C1CNCCNc1ccccc1 (stereo unspecified)
pIC50 ([1]; Homo sapiens, Plasma): 4.19

SMILES: CCCCOC(=O)NCC(=O)NCC1C2CCC(O2)C1C/C=C/CCCC(=O)O (stereo unspecified)
pIC50 ([1]; Homo sapiens, Plasma): 5.96

SMILES: CC(C)(C)c1ccc(SCC(=O)NCC(=O)NCC2C3CCC(O3)C2C/C=C/CCCC(=O)O)cc1 (stereo unspecified)
Inhibition [4]: 191%
pKd [5]: 8.38
Kb [6]: 0.1 nM
Inhibition [7]: 95%
Inhibition [8]: 184%
pIC50 ([1]; Homo sapiens, Plasma): 7.82
Inhibition [9]: 98%
pIC50 [10]: 6.82
Inhibition [11]: 43%
Kb [12]: 1.8 nM
Inhibition [13]: 26%

More lines, main results first:

pIC50 ([1]; Homo sapiens, Plasma): 6.30
SMILES: CCCCCNC(=O)CC(=O)NCC1C2CCC(O2)C1C/C=C/CCCC(=O)O (stereo unspecified)

pIC50 ([1]; Homo sapiens, Plasma): 5.18
SMILES: CCCCCCC(=O)NCC(=O)NCC1C2CCC(O2)C1C/C=C/CCCC(=O)O (single isomer, unassigned; (+))
Kb [2]: 174 nM
Kb [3]: 326 nM

pIC50 ([1]; Homo sapiens, Plasma): 3.28
SMILES: CCCCCC(=O)NC(C)(C)C(=O)NCC1C2CCC(O2)C1C/C=C/CCCC(=O)O (stereo unspecified)

pIC50 ([1]; Homo sapiens, Plasma): 6.18
SMILES: CCCCCCC(=O)OCC(=O)NCC1C2CCC(O2)C1C/C=C/CCCC(=O)O (stereo unspecified)

pIC50 [1]: 4.28
SMILES: CCCCCC(=O)NC(C)C(=O)NCC1C2CCC(O2)C1C/C=C/CCCC(=O)O (stereo in doubt; 48)

pIC50 ([1]; Homo sapiens, Plasma): 4.92
SMILES: CCCCCCNCC1C2CCC(O2)C1C/C=C/CCCC(=O)O (stereo unspecified)

pIC50 ([1]; Homo sapiens, Plasma): 5.52
SMILES: CCCCCC(=O)N(C)CC(=O)NCC1C2CCC(O2)C1C/C=C/CCCC(=O)O (stereo unspecified)

pKd [5]: 7.91
pIC50 ([1]; Homo sapiens, Plasma): 7.40
pIC50 [14]: 6.64
SMILES: CCCCCC/C(S)=N/CC(=O)NCC1C2CCC(O2)C1C/C=C/CCCC(=O)O (stereo unspecified)
Inhibition [4]: 178%
Kb [2]: 4.4 nM
Inhibition [7]: 94%
Inhibition [8]: 158%
Inhibition [9]: 97%
Inhibition [11]: 51%
Kb [3]: 1.1 nM
Inhibition [13]: 56%
